Experimental findings from ChEMBL document CHEMBL1155299, “Design, syntheses, and evaluation of Taspase1 inhibitors” (Bioorg Med Chem Lett, 2009) are described below.

One experiment deals with T1, Threonine aspartase 1 (Homo sapiens, UniProt Q9H6P5).
T1 sequence (Q9H6P5 whole entry): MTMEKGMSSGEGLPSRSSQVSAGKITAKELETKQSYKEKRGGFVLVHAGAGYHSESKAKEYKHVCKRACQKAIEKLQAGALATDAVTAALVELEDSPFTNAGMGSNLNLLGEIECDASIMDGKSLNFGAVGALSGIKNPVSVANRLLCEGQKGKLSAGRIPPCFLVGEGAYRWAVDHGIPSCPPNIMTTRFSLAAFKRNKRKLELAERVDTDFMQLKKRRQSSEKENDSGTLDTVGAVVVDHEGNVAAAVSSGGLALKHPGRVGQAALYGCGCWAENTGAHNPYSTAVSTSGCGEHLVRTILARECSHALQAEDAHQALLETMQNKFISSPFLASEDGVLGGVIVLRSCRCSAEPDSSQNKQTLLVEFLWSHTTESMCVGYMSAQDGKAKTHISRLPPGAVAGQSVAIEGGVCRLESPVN
The experiment can be described thus: Inhibition of recombinant Taspase 1 assessed as accumulation of emitted fluorescence by FRET assay.

The target in experiment [1] is T2, Threonine aspartase 1 (Homo sapiens) (UniProt Q9H6P5).
T2 sequence (whole entry): T1 sequence (Q9H6P5 whole entry)
The experiment can be described thus: Inhibition of recombinant Taspase 1 assessed as loss of processing and accumulation of full length p45 fragment by radiographic in vitro cleavage assay added 30 mins before translated p45MLL. The method in brief:
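Substrate was a p45MLL fragment (residues 2,500–2,800) with the CS1 site mutated to block cleavage there. It was made by in vitro translation as 35S-labelled protein, exposed to Taspase1, and cleavage was followed by radiography.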

Experiment [2] has as its target T2, Threonine aspartase 1 (Homo sapiens). Description: Inhibition of recombinant Taspase 1 assessed as accumulation of emitted fluorescence at 100 uM by FRET assay.

Each structure is given as a SMILES string. Calls of active or inactive are those of the source. No cut-off for these calls is given here. Peptide text beside a SMILES is read from it.

In general, IC50 refers to the concentration that inhibits the measured activity by half. On to `CC[C@H](C)[C@H](NC(C)=O)C(=O)N[C@@H](CO)C(=O)N[C@@H](CCC(N)=O)C(=O)N[C@@H](CC(C)C)C(=O)N[C@@H](C/C=C/S(C)(=O)=O)C(=O)O` (HELM PEPTIDE1{[ac].I.S.Q.L.[CS(=O)(=O)/C=C/C[C@H](N[*:1])C(=O)O]}$$$$V2.0), for which, at Threonine aspartase 1, the half-inhibitory concentration (IC50) is above 100 µM. The result in experiment [1] was Active.

In the case of `CCCC[C@H](NC(=O)[C@H](CC(C)C)NC(=O)[C@H](CCC(N)=O)NC(C)=O)C(=O)O` (HELM PEPTIDE1{[ac].Q.L.[Nle]}$$$$V2.0), in experiment [2], the outcome was inactive.

On to `CC[C@H](C)[C@H](NC(C)=O)C(=O)N[C@@H](CO)C(=O)N[C@@H](CCC(N)=O)C(=O)N[C@@H](CC(C)C)C(=O)N[C@@H](C/C=C/C(C)=O)C(=O)O` (HELM PEPTIDE1{[ac].I.S.Q.L.[CC(=O)/C=C/C[C@H](N[*:1])C(=O)O]}$$$$V2.0), for which the IC50 on Threonine aspartase 1 was 63.4 µM. The outcome in experiment [1] was Active.

On to `CCCC[C@H](NC(=O)[C@H](CC(C)C)NC(=O)[C@H](CCC(N)=O)NC(=O)[C@H](CO)NC(=O)[C@@H](NC(C)=O)[C@@H](C)CC)C(=O)O` (HELM PEPTIDE1{[ac].I.S.Q.L.[Nle]}$$$$V2.0), for which, in experiment [2], the outcome was inactive.

Take `CC[C@H](C)[C@H](NC(C)=O)C(=O)N[C@@H](CO)C(=O)N[C@@H](CCC(N)=O)C(=O)N[C@@H](CC(C)C)C(=O)N[C@H](/C=C/S(C)(=O)=O)CC(=O)O` (HELM PEPTIDE1{[ac].I.S.Q.L.[CS(=O)(=O)/C=C/[C@H](CC(=O)O)N[*:1]]}$$$$V2.0): the outcome in experiment [1] was Active.

For `CC[C@H](C)[C@H](NC(C)=O)C(=O)N[C@@H](CO)C(=O)N[C@@H](CCC(N)=O)C(=O)N[C@@H](CC(C)C)C(=O)N[C@@H](CC(=O)C1(C)CO1)C(=O)O` (some centres undefined) (HELM PEPTIDE1{[ac].I.S.Q.L.[CC1(C(=O)C[C@H](N[*:1])C(=O)O)CO1]}$$$$V2.0), the result in experiment [1] was Active.

For `CC[C@H](C)[C@H](NC(C)=O)C(=O)N[C@@H](CO)C(=O)N[C@@H](CCC(N)=O)C(=O)N[C@@H](CC(C)C)C(=O)NC1CB(O)OC1=O` (some centres undefined) (HELM PEPTIDE1{[ac].I.S.Q.L.[O=C1OB(O)CC1N[*:1]]}$$$$V2.0), in experiment [2], the result was inactive.
